Test results: paper PMC11439047 (Nature Communications, 2024)
Residue numbers refer to the chain shown, from its start.

Assays:
Assay in all cases: Saturation radioligand binding with [3H]-α,β-methylene ATP
P2X1 receptor E122A = molecular target: T1, P2X1 receptor E122A (Homo sapiens, UniProt P51575, E122A)
T1 sequence (P51575 1-399 E122A): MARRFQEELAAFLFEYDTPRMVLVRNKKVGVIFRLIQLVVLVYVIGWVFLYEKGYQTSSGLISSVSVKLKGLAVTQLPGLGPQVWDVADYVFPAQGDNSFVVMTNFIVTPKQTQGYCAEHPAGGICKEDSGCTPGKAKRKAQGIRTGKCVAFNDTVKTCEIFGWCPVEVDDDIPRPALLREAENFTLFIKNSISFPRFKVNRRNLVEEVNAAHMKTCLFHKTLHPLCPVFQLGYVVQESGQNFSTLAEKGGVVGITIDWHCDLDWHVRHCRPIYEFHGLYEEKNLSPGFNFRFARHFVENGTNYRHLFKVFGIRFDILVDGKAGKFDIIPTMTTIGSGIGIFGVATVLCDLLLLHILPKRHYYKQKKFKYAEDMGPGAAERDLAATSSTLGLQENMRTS

P2X1 receptor L218T = molecular target: T2, P2X1 receptor L218T (Homo sapiens, UniProt P51575, L218T)
T2 sequence (P51575 1-399 L218T): T1 sequence (P51575 1-399 E122A) with A122E, L218T
Method in brief: (§1)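 Whole HEK293 Flp-In T-REx cells stably expressing receptor, tetracycline-induced (150 ng/ml, 2 days), 15,000 cells/well, washed in HEPES binding buffer pH 7.4 with Ca2+/Mg2+. Increasing [3H]-α,β-methylene ATP added, 3 h room temperature with gentle agitation; non-specific binding with 10 μM ATP. Ice-cold 0.9% NaCl washes, scintillation counting (CCPM). Specific binding fitted one-site; values above 300 nM termed not defined.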

P2X1 receptor F188L = molecular target: T3, P2X1 receptor F188L (Homo sapiens, UniProt P51575, F188L)
T3 sequence (P51575 1-399 F188L): T1 sequence (P51575 1-399 E122A) with A122E, F188L
Method in brief: as §1

`Nc1ncnc2c1ncn2[C@@H]1O[C@H](COP(=O)(O)CP(=O)(O)OP(=O)(O)O)[C@@H](O)[C@H]1O` [α,β-methylene ATP] was tested, and the “binding affinity compared to WT-P2X1” value (P2X1 receptor E122A) was “beyond the threshold that could be accurately measured”, the “binding affinity compared to WT-P2X1” value (P2X1 receptor L218T) was “similar” and the “binding affinity compared to WT-P2X1” value (P2X1 receptor F188L) was “similar”.
